Results on 13 molecules are retold here after PubChem BioAssay.

Activity calls are given as the source filed them.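 The calls were made as follows, unless noted: active = NADPH fluorescence slope more negative than the mean of all samples by about 3 SD, 99.7% confidence; inactive = the rest.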

Experiment [1] can be described thus: inhibitors of TNFa-induced NFkB p65 translocation, primary screen, imaging, HUVEC, MLSMR starter and 10KST1 sets (AID 438;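 active = inhibition above 20% together with a positive visual image hit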;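 also: compound added about 3h40 before a 20 min TNFalpha stimulation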;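 as to inhibition: signal is the nuclear over cytoplasmic p65 intensity ratio per well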). The following applies: HUVEC TNFa-induced p65 nuclear translocation; cell count: measured here: nuclei count (cytotoxicity indicator), at 2.08 µM; inhibition: at 2 µM, stronger effect = higher value, 0% TNFa-plus-vehicle, 100% no-TNFa wells.
The nature of experiment [2]: reduction of polyQ htt aggregates in cells – imaging, exon1htt(103Q)mCFP cells, high-content imaging, primary screen (AID 483;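 active = visual image review flags a hit and inhibition of aggregation exceeds 20%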;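 also: compound exposure lasted 3 days before fixation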;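 as to nuclei count: percent of the per-plate median nuclei count of sample wells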). As to conditions: exon1htt(103Q)mCFP cell line, aggregate imaging, at 2 µM; inhibition of aggregation: stronger effect = higher value; nuclei count: measured here: cell count, toxicity.
A short description of experiment [3]: endothelial E-selectin expression blockers – imaging, HUVEC, immunofluorescence, MLSMR starter and 10KST1 sets, primary screen (AID 487;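 active = visually confirmed hit in the image check and inhibition above 20%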;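 as to inhibition: signal is fraction of cell area covered by stained E-selectin grains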;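 as to nuclei count: 100% = median nuclei count of all wells on the same plate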). The following applies: HUVEC TNFalpha-induced E-selectin immunofluorescence imaging, at 2 µM; inhibition: stronger effect = higher value; nuclei count: measured here: cell number, toxicity.
In experiment [4] the target is Voltage-gated potassium channel subunit beta-2 (Rattus norvegicus) (UniProt P62483). As to the kind of experiment: inhibitors of rat Kvbeta2 reductase activity – biochemical, NADPH fluorescence, primary screen (AID 622;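 active = fluorescence slope higher than the sample average by over 3 SD, cut at about -0.22 in these data, passing the limit was not always enough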;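 also: slope of raw intensity against log time taken from 70 to 1610 s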). As to conditions: recombinant KvBeta, 4-cyanobenzaldehyde reduction, at 10 µM, stronger effect = higher value.
The target is the same in experiment [5]. Put plainly: enhancers of rat Kvbeta2 NADPH turnover – biochemical, NADPH fluorescence, primary screen (AID 623).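 Also: fluorescence intensity change per second fitted from 20 to 320 s.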 As to conditions: Recombinant KvBeta, NADPH fluorescence decrease slope, 10 min; at 10 µM; stronger effect = lower value.
Experiment [6] addresses Muscarinic acetylcholine receptor M4 (Homo sapiens) (UniProt P08173). As to the kind of experiment: M4-linked GIRK flux change, two-sided – cell-based, HEK293 M4/GIRK, thallium flux, BTC-AM, M4 allosteric agonist project, primary screen (AID 625;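 active = fluorescence slope after compound addition differing from the mean of all tested samples at 99.7% confidence, mostly higher but some lower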;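 also: thallium influx through GIRK channels coupled to M4 in HEK293 cells with BTC-AM dye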). The following applies: at 10 µM, actives lie on both sides. In short, it runs like this: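 Assay system: HEK293 cells with M4 receptor and GIRK channels / Controls: carbachol and DMSO controls / Schedule: 1 h dye loading, 2 min kinetic read / Technique: kinetic fluorescence with BTC-AM dye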

The nature of experiment [7]: blockers of RIG-like receptor reporter activation – cell-based, Sendai virus stimulus, luciferase, 10K MLSCN set, TLR/RLR signaling modifier project, primary screen (AID 602276;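 active = inhibition at or above 50% at 10 µM; inactive = inhibition below 50%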;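 also: firefly luciferase from ISG56 promoter only with Renilla not read in this screen; 0% = Sendai virus plus DMSO and 100% = medium plus DMSO without virus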). As to conditions: HEK293 RL24 IRF3 luciferase reporter, at 10 µM, stronger effect = higher value.
Experiment [8] is described as follows: TLR3 IRF3 reporter activation blockers – cell-based, poly I:C stimulus, luciferase, 10K MLSCN set, primary screen (AID 602277;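 active = inhibition of the reporter signal at or above 50%; inactive = inhibition below 50%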). As to conditions: HEK293-TLR3 RL24 IRF3 luciferase reporter, at 10 µM, stronger effect = higher value.

Muscarinic acetylcholine receptor M4 (Homo sapiens), sequence (P08173 whole entry, looked up): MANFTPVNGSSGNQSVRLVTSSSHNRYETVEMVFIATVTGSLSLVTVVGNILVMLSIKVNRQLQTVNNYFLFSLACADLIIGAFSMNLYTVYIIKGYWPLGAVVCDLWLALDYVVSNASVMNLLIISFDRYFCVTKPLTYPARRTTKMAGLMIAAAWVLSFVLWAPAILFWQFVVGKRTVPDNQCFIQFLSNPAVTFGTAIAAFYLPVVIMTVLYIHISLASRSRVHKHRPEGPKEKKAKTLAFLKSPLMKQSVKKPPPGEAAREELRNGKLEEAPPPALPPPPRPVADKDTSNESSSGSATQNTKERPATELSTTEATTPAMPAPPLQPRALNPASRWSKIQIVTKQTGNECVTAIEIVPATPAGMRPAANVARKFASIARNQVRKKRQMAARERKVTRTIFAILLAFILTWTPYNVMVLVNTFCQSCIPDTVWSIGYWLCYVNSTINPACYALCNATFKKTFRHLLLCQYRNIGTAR
Voltage-gated potassium channel subunit beta-2 (Rattus norvegicus), sequence (P62483 whole entry, looked up): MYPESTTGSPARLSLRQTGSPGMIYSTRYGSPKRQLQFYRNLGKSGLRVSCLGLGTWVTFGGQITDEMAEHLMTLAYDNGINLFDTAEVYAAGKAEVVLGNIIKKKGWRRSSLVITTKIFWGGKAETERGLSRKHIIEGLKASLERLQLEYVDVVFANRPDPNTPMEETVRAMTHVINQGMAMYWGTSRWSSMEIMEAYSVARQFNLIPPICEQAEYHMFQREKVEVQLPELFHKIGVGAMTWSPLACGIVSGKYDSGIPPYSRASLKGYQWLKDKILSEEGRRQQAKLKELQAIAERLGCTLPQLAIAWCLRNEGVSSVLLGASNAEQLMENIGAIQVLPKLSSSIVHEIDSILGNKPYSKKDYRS

With `CCOc1ccc(-n2c(=O)cc(N3CCN(c4ccccc4)CC3)[nH]c2=O)cc1`, the cell count in experiment [1] was 542. The inhibition in experiment [1] is -4.4% (inactive); in experiment [3], -40.5% (inactive); in experiment [7], 12.1% (inactive); in experiment [8], 11.2% (inactive). The inhibition of aggregation in experiment [2] was -3.5% (inactive). Moreover, the nuclei count stood at 87.1% in experiment [2] and 108% in experiment [3]. Besides, the figures for the fluorescence slope in experiment [4] and in experiment [6] were -0.411 (inactive) and 0.00553 (inactive), respectively. Besides, the NADPH fluorescence slope in experiment [5] was -1.6e-05 (inactive).

In the case of `C=CCN1C(=O)/C(=C2/Sc3ccccc3N2C)SC1=Nc1c(C)n[nH]c1C`, in experiment [1], the cell count was 401. Besides, the inhibition in experiment [1] is -0.2% (inactive); in experiment [3], -70.1% (inactive); in experiment [7] it was 12.6% (inactive); in experiment [8] it was 10.1% (inactive). Moreover, the inhibition of aggregation in experiment [2] was -18.2% (inactive). The nuclei count in experiment [2] amounted to 103%; in experiment [3], 106%. Also, the fluorescence slope in experiment [4] is -0.519 (inactive); in experiment [6], 0.00378 (inactive). In addition, the NADPH fluorescence slope in experiment [5] was -2.3e-05 (inactive).

Consider `CCN(CCCNC(=O)c1cn(CC)c2ccc(S(=O)(=O)N(C)C)cc2c1=O)c1cccc(C)c1`, for which the cell count in experiment [1] was 587. Also, the inhibition in experiment [1] is -12.9% (inactive); in experiment [3], -62.7% (inactive); in experiment [7], 5.55% (inactive); in experiment [8], 3.96% (inactive). Moreover, the inhibition of aggregation in experiment [2] was 23.2% (inactive). Also, the nuclei count in experiment [2] was determined as 106%; in experiment [3], 116%. Besides, the fluorescence slope was -0.475 (inactive) in experiment [4] and 0.00589 (inactive) in experiment [6]. Besides, in experiment [5], the NADPH fluorescence slope is 8.6e-05 (inactive).

As for `O=C(c1noc2c1CCc1ccccc1-2)N1CCOCC1`, the cell count in experiment [1] worked out at 234. For the same molecule, the inhibition was -5.4% (inactive) in experiment [1], -35.7% (inactive) in experiment [3], -5.37% (inactive) in experiment [7] and -37.8% (inactive) in experiment [8]. In addition, the inhibition of aggregation in experiment [2] is 18.9% (inactive). The nuclei count in experiment [2] amounted to 90.2%; in experiment [3], 120%. In addition, the fluorescence slope in experiment [4] was -0.572 (inactive); in experiment [6], 0.0064 (inactive). In addition, in experiment [5], the NADPH fluorescence slope is 2.9e-06 (inactive).

For the molecule `Cc1onc(-c2c(Cl)cccc2Cl)c1C(=O)NCCCN1CCOCC1`, in experiment [1], the cell count turned out to be 618. The inhibition in experiment [1] is 3.6% (inactive); in experiment [3], -48.9% (inactive); in experiment [7], 9.5% (inactive); in experiment [8], 10.6% (inactive). Moreover, the inhibition of aggregation in experiment [2] is 13.7% (inactive). The figures for the nuclei count in experiment [2] and in experiment [3] were 100% and 84%, respectively. For the same molecule, the fluorescence slope in experiment [4] is -0.47 (inactive); in experiment [6] it was 0.00479 (inactive). In experiment [5], the NADPH fluorescence slope is -2.9e-05 (inactive).

In the case of `Cc1cc(Cl)c(S(=O)(=O)NC2CCCCC2)cc1OCC(=O)Nc1nncs1`, the cell count in experiment [1] came to 308. The inhibition in experiment [1] was -21.3% (inactive); in experiment [3], -32.9% (inactive); in experiment [7] it was 13.4% (inactive); in experiment [8], 0.658% (inactive). Further, the inhibition of aggregation in experiment [2] is -4.2% (inactive). The nuclei count in experiment [2] was determined as 107%; in experiment [3] it was 118%. For the same molecule, the fluorescence slope is -0.506 (inactive) in experiment [4] and 0.00536 (inactive) in experiment [6]. The NADPH fluorescence slope in experiment [5] is -3.4e-05 (inactive).

For the molecule `C=CCc1cc(C(=O)N2CCCCC2)ccc1O`, the cell count in experiment [1] was 442. In addition, the inhibition in experiment [1] is 3.4% (inactive); in experiment [3], -96.3% (inactive); in experiment [7], 5.94% (inactive); in experiment [8], -14% (inactive). In addition, the inhibition of aggregation in experiment [2] is 6.3% (inactive). In addition, the nuclei count in experiment [2] was 99.5%; in experiment [3], 118%. Besides, the fluorescence slope in experiment [4] is -0.523 (inactive); in experiment [6] it was 0.00415 (inactive). The NADPH fluorescence slope in experiment [5] was -0.000166 (inactive).

With `O=C1CCc2nc3sc4c(c3c(=O)n2N1)CCCC4`, the cell count in experiment [1] was determined as 667. Also, the inhibition in experiment [1] was -18.1% (inactive); in experiment [3] it was 37.8% (inactive); in experiment [7], -2.82% (inactive); in experiment [8], -5.12% (inactive). The inhibition of aggregation in experiment [2] was -14% (inactive). Moreover, the nuclei count in experiment [2] was 104%; in experiment [3], 98.8%. Further, the fluorescence slope in experiment [4] was -0.424 (inactive); in experiment [6], 0.00678 (inactive). Moreover, in experiment [5], the NADPH fluorescence slope is 4.4e-05 (inactive).

For `CCN1C(=O)/C(=C/N2CCc3ccccc32)SC1=S`, in experiment [1], the cell count came out at 382. Besides, the inhibition in experiment [1] is 1.8% (inactive); in experiment [3] it was -1.2% (inactive); in experiment [7] it was -26.3% (inactive); in experiment [8], -99.1% (inactive). The inhibition of aggregation in experiment [2] is -22.3% (inactive). In addition, the nuclei count in experiment [2] came to 117%; in experiment [3] it was 100%. Moreover, the fluorescence slope was -0.403 (inactive) in experiment [4] and 0.00654 (inactive) in experiment [6]. Further, the NADPH fluorescence slope in experiment [5] is -2.8e-05 (inactive).

With `CCOC(=O)CCC(=O)Nc1ccc(S(=O)(=O)N2CCCC2)cc1`, the cell count in experiment [1] turned out to be 720. For the same molecule, the inhibition was -3% (inactive) in experiment [1], -15.9% (inactive) in experiment [3], -1.78% (inactive) in experiment [7] and 100% (active) in experiment [8]. For the same molecule, in experiment [2], the inhibition of aggregation is 3.2% (inactive). In addition, the nuclei count is 98.3% in experiment [2] and 126% in experiment [3]. Further, the fluorescence slope in experiment [4] is -0.468 (inactive); in experiment [6], 0.00707 (inactive). Also, the NADPH fluorescence slope in experiment [5] was 2.8e-05 (inactive).

Consider `CCOc1ccc(CN2CCN(c3cc(C)nc4c5c(C)cc(C)nc5nn34)CC2)cc1`, for which, in experiment [1], the cell count was 361. Moreover, the inhibition was -7.1% (inactive) in experiment [1], 1.9% (inactive) in experiment [3], 11.7% (inactive) in experiment [7] and 22.8% (inactive) in experiment [8]. In addition, in experiment [2], the inhibition of aggregation was 5% (inactive). The nuclei count in experiment [2] is 108%; in experiment [3], 114%. Further, the fluorescence slope in experiment [4] was -0.385 (inactive); in experiment [6], 0.00419 (inactive). In addition, the NADPH fluorescence slope in experiment [5] is 1.9e-05 (inactive).

Turning to `CCOc1ccc(-n2cc(C(=O)Nc3cccc(C)n3)c3cc(OC)c(OC)cc3c2=O)cc1`, the cell count in experiment [1] was found to be 395. Further, the inhibition in experiment [1] was 5.1% (inactive); in experiment [3], -8% (inactive); in experiment [7], 13.3% (inactive); in experiment [8], 25.9% (inactive). In addition, in experiment [2], the inhibition of aggregation was 20.8% (inactive). The nuclei count in experiment [2] was found to be 82.4%; in experiment [3], 94%. Further, the fluorescence slope was -0.414 (inactive) in experiment [4] and 0.0107 (inactive) in experiment [6]. The NADPH fluorescence slope in experiment [5] is -0.000102 (inactive).

As to `O=C(Nc1ccc(N2CCOCC2)cc1)c1cccc(S(=O)(=O)N2CCCC2)c1`, the cell count in experiment [1] turned out to be 401. Moreover, the inhibition in experiment [1] is -0.5% (inactive); in experiment [3], -31.6% (inactive); in experiment [7] it was 12.2% (inactive); in experiment [8], 9.44% (inactive). Moreover, the inhibition of aggregation in experiment [2] was 6.3% (inactive). Further, the nuclei count turned out to be 106% in experiment [2] and 110% in experiment [3]. The values for the fluorescence slope in experiment [4] and in experiment [6] were -0.309 (inactive) and 0.00454 (inactive), respectively. Also, in experiment [5], the NADPH fluorescence slope was -3.6e-05 (inactive).
